Assay outcomes (PubChem)
PP1 inh – PP1-alpha phosphatase inhibitors, primary screen, counter-screen for PP5 inhibitor project, biochemical, fluorescence, OMFP substrate, single point; inhibition, % at 6.7 µM; Serine/threonine-protein phosphatase PP1-alpha catalytic subunit (Homo sapiens), P62136; purified PP1alpha; actives 0.9% (n = 320,000);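 active = inhibition above the mean inhibition of all tested compounds plus 3 SD, computed separately for each screening campaign, cut at about 15% in these data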
HCV core dimer – inhibitors of HCV core protein dimerization, primary screen, biochemical, TR-FRET, high-throughput. TR-FRET GST/Flag-core106 dimerization, 1536-well. inhibition, % at 5 µM. actives 0.33% (n = 300,000). AID 1899, 2009;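 active = inhibition above the mean of all tested compounds plus 3 SD, set per screening campaign, cut at about 45% in these data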
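Assay system – GST-tagged and Flag-tagged HCV core protein residues 1-106 · Quantity – core106 proteins, GST 13.5 nM and Flag 17 nM · Benchmarks – unlabelled core106 and no-GST-core106 wells · Read-out basis – percent inhibition of core106 dimerization signal · Detection – time-resolved FRET, ex 340 nm, em 617 and 671 nm · Schedule – 4 h at 22.5 °C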
PP5 primary – PP5 phosphatase inhibitors, primary screen, biochemical, fluorescence; AID 1987, 2009; purified PP5c, OMFP substrate fluorescence; inhibition, % at 6.7 µM; actives 0.18% (n = 320,000);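 active = inhibition above the campaign's mean inhibition across all tested compounds plus 3 SD, cut at about 9.5% in these data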
Target sequence (P53041 whole entry, looked up): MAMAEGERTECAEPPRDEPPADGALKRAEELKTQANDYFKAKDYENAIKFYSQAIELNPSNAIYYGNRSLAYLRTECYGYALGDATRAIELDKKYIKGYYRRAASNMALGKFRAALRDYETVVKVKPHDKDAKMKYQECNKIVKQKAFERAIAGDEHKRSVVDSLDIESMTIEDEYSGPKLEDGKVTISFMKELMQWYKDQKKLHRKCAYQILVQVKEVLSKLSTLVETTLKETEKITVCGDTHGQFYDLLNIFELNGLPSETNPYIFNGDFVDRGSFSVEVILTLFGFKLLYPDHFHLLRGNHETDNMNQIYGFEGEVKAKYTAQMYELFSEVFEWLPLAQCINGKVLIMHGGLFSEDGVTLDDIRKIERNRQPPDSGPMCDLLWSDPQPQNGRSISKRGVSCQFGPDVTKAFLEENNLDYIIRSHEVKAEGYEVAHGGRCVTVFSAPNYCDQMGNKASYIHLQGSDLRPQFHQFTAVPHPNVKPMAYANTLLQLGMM
NadD inh – inhibitors of S. aureus NadD, primary screen, biochemical, colorimetric, uHTS; Nicotinate-nucleotide adenylyltransferase NadD (Staphylococcus aureus N315); purified NadD enzyme, colorimetric absorbance read-out; inhibition, % at 20 µM; actives 0.78% (n = 360,000); AID 602399, 2012; in the data active = inhibition above about 26%
Myeloid diff 2 – induction of myeloid progenitor differentiation, primary screen, cell-based, flow cytometry, MLPCN library; ER-HoxA9 myeloid progenitors, lysozyme-GFP differentiation; calls only at 10 µM; actives 1% (n = 360,000);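 active = normalized GFP-positive differentiation at or above the plate's own cutoff, the solvent-only control mean plus 3 SD; inconclusive = no clear call, values can overlap the other calls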;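 also: cells exposed to compound for four days before flow analysis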
Fh CTSL1 inh – Fasciola hepatica cathepsin L1 inhibitors, primary screen, counter-screen for PFM18AAP inhibitor project, biochemical, QFRET, fluorogenic peptide substrate; recombinant F. hepatica cathepsin L1, Z-Leu-Arg-MCA fluorescence; inhibition, % at 5.96 µM; actives 0.49% (n = 300,000);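 active = inhibition above the mean of all tested compounds plus 3 SD, set per screening campaign, cut at about 17% in these data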
Each line names hits and unclear results; the compound was inactive in the other large screens. Most compounds without a hit are left out; they make up all but 3.1% or so of the library.

CCCOc1cccc(-c2nn(-c3ccccc3)cc2/C=C(\C#N)C(=O)NCCCn2ccnc2)c1	Myeloid diff 2 active
COc1ccc(O)c(/C=N/Nc2nc(C)cc(-c3ccccc3)n2)c1	none
Cc1ccc(S(=O)(=O)Nc2ccccc2C(=O)OC(C)C(=O)Nc2ccc3ccccc3c2)cc1[N+](=O)[O-] (centres undefined)	HCV core dimer 47
COc1ccc(-c2oc3ccc(N4CCOCC4)cc3c2C#Cc2ccc(N)cc2)cc1	Myeloid diff 2 active
CCC1(c2ccc(F)cc2)NC(=O)N(CC(=O)N2CCc3ccccc32)C1=O (centres undefined)	none (no result: HCV core dimer, Fh CTSL1 inh)
COc1cc(/C=C2\SC(N)=NC2=O)ccc1OCC(=O)Nc1ccccc1C	none (no result: HCV core dimer, Fh CTSL1 inh)
COc1c(C)cc(C(O)c2ncc(-c3ccc(Cl)cc3)[nH]2)cc1C (centres undefined)	none (no result: PP1 inh, HCV core dimer, PP5 primary, Fh CTSL1 inh)
CCCC(NC(=O)CCl)c1ccccc1 (centres undefined)	Fh CTSL1 inh 22
O=C1C(Cl)=C(Nc2ccccc2O)C(=O)N1c1ccccc1	Fh CTSL1 inh 73
CC(C)Oc1cccc(C(=O)NC(=S)Nc2ccc3c4c(cccc24)CC3)c1	Myeloid diff 2 active
CCCCCCCCN1C(=O)[C@H](CC(=O)N2CCSCC2)C[C@@]2(C(=O)OC)CC(C)(C)CC=C12	none (no result: PP1 inh, HCV core dimer, PP5 primary, NadD inh, Fh CTSL1 inh)
CCCCn1c(CCC(=O)O)nc2cc(S(=O)(=O)N3CCCC3)ccc21	Myeloid diff 2 inconclusive (no result: PP1 inh, HCV core dimer, PP5 primary, Fh CTSL1 inh)
N#Cc1ccc(OCC(=O)Nc2nc(-c3cccnc3)cs2)cc1	none (no result: HCV core dimer, Fh CTSL1 inh)
Cc1cccc(C(=O)OCC(=O)Nc2c(C)n(C)n(-c3ccccc3)c2=O)c1	none (no result: HCV core dimer, Fh CTSL1 inh)
CC(C)C[C@H](N)c1nnc(S(=O)(=O)Cc2cccc(F)c2)o1	Fh CTSL1 inh 72
Nc1ccc(-c2nc3c(Cl)cc(N)cc3[nH]2)cc1	none
O=C(CCl)Nc1cn(-c2ccccc2)nc1-c1ccccc1	Fh CTSL1 inh 82
CC(C1CC2CCC1C2)n1c(COc2ccccc2F)nnc1SCC(N)=O (centres undefined)	none
CCOc1ccc(NS(=O)(=O)c2ccc3c(c2)N(C(C)=O)CC3)cc1	none
CN1C(=O)CC(c2cn(Cc3ccccc3)c3ccccc23)C1=O (centres undefined)	Myeloid diff 2 active
